# In the library only some 3.8% were active in any assay of this set; here they are far more common.
# KCNQ1 pot: potentiates or activates the human KCNQ1 potassium channel; B-score at 10 µM; CHO-K1 KCNQ1, thallium flux FluxOR fluorescence; stronger effect = higher value; P51787; actives 0.35% (n = 310,000);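 active means fluorescence ratio B-score, a plate-corrected score, at least three library SD, with initial intensity B-score within 5 SD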
#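 Material: CHO-K1 cells stably expressing KCNQ1. Medium: assay buffer for compound exposure, DMSO matched across wells. Reagent: K+/Tl+ depolarizing stimulus. Compound dosing: single-concentration screen. Times: 37 °C overnight plating, 90-min dark dye load, 20-min compound pretreatment. Technique: FluxOR Tl+ flux fluorescence.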
# KCNK9 inh: inhibitors of human KCNK9 two-pore domain potassium channel. Q9NPC2. AID 488922. HEK293 KCNK9, FluxOR thallium flux fluorescence; stronger effect = lower value. B-score at 10 µM. actives 1.2% (n = 310,000);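 active means ratio B-score over 3 SD below the library mean, with starting fluorescence within 5 SD of its mean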;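 further: negative B-score means less thallium flux so channel inhibition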
# Target sequence (Q9NPC2 whole entry, looked up, the tested form may be a part): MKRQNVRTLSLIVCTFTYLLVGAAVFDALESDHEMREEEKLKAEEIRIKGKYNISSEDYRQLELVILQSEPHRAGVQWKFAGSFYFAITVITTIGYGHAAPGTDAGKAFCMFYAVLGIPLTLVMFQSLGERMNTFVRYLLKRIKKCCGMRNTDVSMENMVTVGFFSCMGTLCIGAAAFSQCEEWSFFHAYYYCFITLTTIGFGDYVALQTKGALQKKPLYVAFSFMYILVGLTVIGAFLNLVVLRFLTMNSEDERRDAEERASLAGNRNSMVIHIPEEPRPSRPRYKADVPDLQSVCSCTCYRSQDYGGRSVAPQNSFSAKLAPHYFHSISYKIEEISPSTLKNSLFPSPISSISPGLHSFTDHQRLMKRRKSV
# KCNQ1 inh: human KCNQ1 channel inhibition; P51787; CHO-K1 KCNQ1, FluxOR thallium flux fluorescence; stronger effect = higher value; B-score at 10 µM; actives 1.3% (n = 310,000); AID 2642;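 active means compounds whose thallium flux B-score, printed positive for inhibition, exceeds three library SD while starting fluorescence stays within three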;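 further: channel opened by potassium depolarization with thallium stimulus after 20 min compound exposure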
# KCNK3 block: human KCNK3 channel inhibition, primary screen. O14649. CHO-KCNK3 thallium flux, FluxOR fluorescence; stronger effect = lower value. B-score at 10 µM. actives 0.84% (n = 340,000). AID 602410;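 active means B-score under library mean minus 4 SD, starting fluorescence ratio at most library mean plus 5 SD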;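 further: more negative B-score means stronger inhibition of thallium flux through KCNK3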
# Kir21 inh: blocks the mouse Kir2.1 inward-rectifier potassium channel. HEK293-Kir2.1, FluxOR thallium flux fluorescence; stronger effect = lower value. B-score at 10 µM. actives 0.85% (n = 310,000). AID 1672;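 active means fluorescence ratio B-score at or below minus 3 SD of library scores, with starting-brightness B-score within 2 SD, cut at about -4.2 in these data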;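 further: channel flux triggered by added potassium and thallium sulfate stimulus; B-score of peak minus minimum fluorescence over baseline after thallium stimulus; more negative B-score means stronger Kir2.1 block with less thallium influx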
# hERG rescue: hERG (human) protection from proarrhythmic block | Q12809 | CHO-hERG, FluxOR thallium flux, dofetilide IC70 present | activation (rescue from dofetilide block), less the hit threshold, % at 10 µM | actives 0.51% (n = 310,000);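 active means activation above the mean of controls blocked by dofetilide plus 5 SD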;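 further: thallium influx through hERG after potassium depolarization seen as dye fluorescence rise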
# Starred values were filed as active, the others as inactive; i = inactive; . = no result given.
SMILES,KCNQ1 pot,KCNK9 inh,KCNQ1 inh,KCNK3 block,Kir21 inh,hERG rescue
CCn1c(/C=C/Nc2ccccc2)[n+](CC)c2cc(Cl)c(Cl)cc21,i,i,i,i,-7*,-28
S=C1NC[C@H](c2ccccc2)N1CCCCC1CCCCC1,i,i,i,i,0.18,-8
COc1ccc(OCc2cc(C(=O)N3C[C@H]4CC[C@H]3C4)no2)c(Cl)c1,i,i,i,i,2.5,-6
CC1=C(C(=O)OCCBr)C(c2cccc3ccccc23)NC(=O)N1 (stereo not drawn),i,i,i,i,0.05,-5
COc1ccc(C[C@H]2CN3C(=NC[C@@H]3Cc3ccc(O)cc3)N2CCNC(=O)c2ccc(C)c(Br)c2)cc1,i,i,i,i,-3.9,-21
C/C(=N\NC(N)=S)C1C2C3CC4C5CC(C42)C1C53 (stereo not drawn),i,i,i,i,-6*,-10
Cc1ccc(Nc2nc(-c3ccccc3)cs2)nc1,i,i,i,i,0.9,-5
CCOc1cc(/C=C2\C(=O)ON=C2C)ccc1OCc1ccccc1,i,i,i,i,1.1,-7
c1coc(CN=C2NC(=NCc3ccco3)c3ccccc32)c1,i,i,i,i,-6.2*,-7
COc1ccc(C)cc1NC(=O)CSc1nnc(COc2ccccc2)n1Cc1ccco1,i,i,i,i,0.26,-15
Cc1cc(NC(=O)CSCC(=O)Nc2ccccc2Oc2ccccc2)no1,i,i,i,i,-4.8*,-9
CC(C)(C)c1ccc(NC(=O)COC(=O)c2ccc(CN3CCCC3=O)cc2)cc1,.,.,.,i,.,.
CN(C)C(=O)CN1CCN(C(=O)CCl)CC1,i,i,i,i,-0.8,5.1*
N#CC1=C(N)Oc2cc(O)c(Cl)cc2C1c1ccccc1F (stereo not drawn),i,i,14*,i,-14,-46
COc1ccc(OC)c(NC(=O)c2cc(-c3cc(C)cc(C)c3O)n[nH]2)c1,i,i,i,i,-0.25,-2
CC(=O)Sc1nc(-c2ccccc2)[nH]c1S(=O)(=O)c1ccc(C)cc1,i,i,10*,.,0.36,-7
C=CCOc1ccc(CN(C)CC(O)COc2cccc3ccccc23)cc1 (stereo not drawn),i,i,i,i,-4.6*,-18
c1ccc(C2(CNc3ccccn3)CCCC2)cc1,i,i,i,i,-4.4*,-10
O=C(CSc1nc(C2CC2)nc2ccccc12)N1CCc2ccccc21,.,.,.,i,.,.
COc1ccccc1OCCSc1nc2ccccc2n1CCO,i,i,i,i,-4.3*,-11
O=C1Cc2ccccc2Sc2cc(OCCCN3CCCCC3)ccc21,i,i,i,i,-8.7*,-12
CCOc1ccc(-n2c(-c3ccccc3)c[n+]3c2CCCCC3)cc1,i,i,8*,i,-0.63,-17
Cc1ccc2nc3c(c(Nc4ccccc4)c2c1)CCC3,i,i,i,i,-4.4*,-11
O=C1C=C(NCc2ccccc2)c2ccccc2C1=O,12*,i,i,i,1.3,-13
O=C(CN1CCN(Cc2ccccc2)CC1)Nc1cccc(Br)c1,i,i,i,i,-4.6*,-3
SMILES,KCNQ1 pot,KCNK9 inh,KCNQ1 inh,KCNK3 block,Kir21 inh,hERG rescue
C=CCN1C(=O)C2(OCCO2)c2cc(C)ccc21,i,i,i,i,0.97,-7
Cc1ccc(C(=O)c2cc([N+](=O)[O-])ccc2N2CC(C)OC(C)C2)cc1 (stereo not drawn),i,i,i,i,-0.14,-3
COc1ccc(-c2ccc(/C=C(\NC(=O)c3ccccc3)C(=O)N3CCOCC3)o2)cc1,i,i,i,i,0.69,-1
N#C/C(=C\c1ccc(Sc2ccc(Cl)cc2)o1)c1nc2ccccc2[nH]1,.,.,.,i,.,.
CCN(CC)CCCNC(=O)c1cn(-c2cccc(OC)c2)c(=O)c2ccccc12,i,i,i,i,-0.5,5.0*
CC1CCCCN1CCCNC(=O)CN1C(=O)c2cccnc2Oc2ccccc21 (stereo not drawn),i,i,i,i,0.21,-7
O=c1c2ccccc2sn1-c1ccccc1,i,i,i,i,-1.4,6.5*
Cc1ncc(CN2CCCC(C(=O)Nc3ccc(-c4cccc(F)c4)cc3)C2)n1C (stereo not drawn),i,i,i,i,-4.3*,-20
CCOC(=O)N1CCN(C(=S)Nc2ccc(C)cc2)CC1,i,i,i,i,-0.81,-6
Cc1cc(C)cc(NC(=O)N2CCNC(=O)C2CC(=O)Nc2cc(Cl)ccc2Cl)c1 (stereo not drawn),i,i,i,i,0.71,-5
O=C(NCc1ccccc1)C1=C[C@H](c2ccc3c(c2)OCO3)C[C@H](OCc2ccc(CO)cc2)O1,i,i,i,i,-0.64,-22
COCCCNC(=O)c1ccc2c3c(onc13)-c1ccccc1C2=O,i,i,10*,i,-14,-56
Nc1nc(CCl)nc(Nc2ccc3ccccc3c2)n1,13*,i,i,i,-0.43,-10
S=c1[nH]nc(-c2cccs2)n1C1CCCCC1,i,i,i,i,-3,-9
COc1ccc(OC)c(NC(=O)C(=O)NNC(=O)c2cccs2)c1,i,i,i,i,0.02,5.5*
COc1cc(OC)cc(C(=O)Nc2cccc(C(C)=O)c2)c1,i,i,i,i,-0.1,-13
CCOC(=O)Nc1sc(C)nc1-c1ccccc1,i,i,i,i,1.1,-4
O=C(CN1C(=O)C2C3C=CC(C3)C2C1=O)Nc1ccc(S(=O)(=O)N2CCCCC2)cc1 (stereo not drawn),i,i,i,i,1.8,-9
O=C1NC(=S)S/C1=C\c1cc2ccccc2nc1N1CCCCC1,i,i,i,i,0.54,-6
N#CC1=C(N)N(c2ccccc2)C(c2cccc([N+](=O)[O-])c2)C1(C#N)C#N (stereo not drawn),i,i,i,i,-9.7*,-13
COCCSc1ccccc1C(=O)Nc1ccccc1C#N,i,i,i,i,-0.1,-12
Cc1ccc(N2C(=O)c3cccc4c([N+](=O)[O-])ccc(c34)C2=O)c2cccnc12,i,i,i,i,0.66,-7
COc1ccc(S(=O)(=O)NCCSCc2ccco2)cc1C,i,i,i,i,-2.9,-7
